The values that follow come from ChEMBL document CHEMBL1799933, “Discovery of a selective allosteric M1 receptor modulator with suitable development properties based on a quinolizidinone carboxylic acid scaffold” (J Med Chem, 2011).

Numbering of substitutions follows the chain as printed. The source made the active and inactive calls. No cut-off for these calls is given here.

The nature of series [1]: Clearance in rat at 3 mg/kg, po and 1 mg/kg, iv. The format is ADME, organism-based. To be noted: in vivo. In outline: (§1)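 Rats (n = 2) dosed orally at 3 mg/kg and IV at 1 mg/kg. Interanimal variability under 20% for all values.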
Series [2] concerns the target T1, Muscarinic acetylcholine receptor M1 (Mus musculus) (UniProt P12657).
T1 sequence (whole entry): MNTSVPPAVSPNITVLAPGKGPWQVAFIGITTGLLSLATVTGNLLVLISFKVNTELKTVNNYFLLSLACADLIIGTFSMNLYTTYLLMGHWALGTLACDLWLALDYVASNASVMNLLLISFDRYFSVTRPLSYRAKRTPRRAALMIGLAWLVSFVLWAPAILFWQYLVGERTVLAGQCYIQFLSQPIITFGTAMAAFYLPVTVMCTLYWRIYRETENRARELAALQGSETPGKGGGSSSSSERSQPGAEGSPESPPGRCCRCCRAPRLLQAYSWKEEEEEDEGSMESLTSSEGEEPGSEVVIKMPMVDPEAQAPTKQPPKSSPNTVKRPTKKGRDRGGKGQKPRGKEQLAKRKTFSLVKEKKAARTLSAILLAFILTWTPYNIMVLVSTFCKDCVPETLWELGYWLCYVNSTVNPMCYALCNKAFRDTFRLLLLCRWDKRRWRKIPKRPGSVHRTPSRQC
Briefly: Agonist activity at mouse muscarinic M1 receptor expressed in CHOK1 cells assessed as potentiation of acetylcholine-induced calcium mobilization preincubated for 4 mins measured after 1 hr by FLIPR assay. The series is classed as functional, cell-based. The following applies: CHO-K1. The essentials: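 CHO-NFAT cells (CHO-K1 background) expressing mouse M1, plated 25,000/well, grown overnight at 37 °C, 6% CO2. Cells washed in HBSS with 20 mM Hepes, 2.5 mM probenecid, 0.1% BSA, then loaded with 1 μM Fluo-4AM for 1 h at 37 °C. Compound (final 0.67% DMSO) preincubated 4 min, then stimulated 4 min with EC20 ACh. Ca2+ flux read on FLIPR384.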
A general note: A change in cytosolic calcium serves as a functional read-out for many receptors and channels.

Series [3] in a line: Plasma protein binding in rat serum by equilibrium dialysis method. The series is classed as ADME, cell-free. To be noted: read-out: PPB (converted). In outline:
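Protein binding measured by equilibrium dialysis against rat or human serum.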
(In general: In equilibrium dialysis free small molecules cross a membrane that holds back macromolecules.)

Series [4] can be described thus: Half life in dog at 3 mg/kg, po and 1 mg/kg, iv. The format is ADME, organism-based, Canis lupus familiaris. To be noted: in vivo. In outline:
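Dog PK, n = 2 animals. Given orally at 3 mg/kg and intravenously at 1 mg/kg. Interanimal variability under 20% for all values.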

In series [5] the target is T2, Muscarinic acetylcholine receptor M1 (Rattus norvegicus) (UniProt P08482).
T2 sequence (whole entry): T1 sequence (whole entry) with P309S
Kind of series: Agonist activity at rat muscarinic M1 receptor expressed in CHOK1 cells assessed as potentiation of acetylcholine-induced calcium mobilization preincubated for 4 mins measured after 1 hr by FLIPR assay. The format is functional, cell-based. The following applies: CHO-K1. In outline:
(§2)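 CHO-NFAT cells expressing the named muscarinic receptor (human M1–M4; rhesus, dog or rat M1 in CHO-K1) were plated at 25,000 cells/well and grown overnight at 37 °C, 6% CO2. Cells were loaded with 1 μM Fluo-4AM for 1 h, washed, and preincubated 4 min with serially diluted compound (final DMSO 0.67%). They were then stimulated 4 min with an EC20 of ACh, and Ca2+ flux was read by FLIPR384.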

Series [6] is described as follows: Oral bioavailability in rat at 3 mg/kg. The series is classed as ADME, organism-based. The following applies: in vivo. In outline:
as §1

Series [7] concerns the target T3, Muscarinic acetylcholine receptor M1 (Macaca mulatta) (UniProt P56489).
T3 sequence (whole entry): T1 sequence (whole entry) with V5A, S254T, A265P, E277D, K320R, G337A, V413I
Briefly: Agonist activity at rhesus monkey muscarinic M1 receptor expressed in CHOK1 cells assessed as potentiation of acetylcholine-induced calcium mobilization preincubated for 4 mins measured after 1 hr by FLIPR assay. The format is functional, cell-based. To be noted: CHO-K1. The essentials:
as §2

Series [8] has as its target Muscarinic acetylcholine receptor M3 (Homo sapiens) (UniProt P20309). Kind of series: Agonist activity at human muscarinic M3 receptor expressed in CHONFAT cells assessed as increase in acetylcholine-induced calcium mobilization at 10 uM preincubated for 4 mins measured after 1 hr by FLIPR assay. The series is classed as functional, cell-based. In outline: as §2
Series [9] can be described thus: Passive permeability of the compound at 5 uM. The series is classed as ADME. The following applies: not told.
The target of series [10] is T4, Muscarinic acetylcholine receptor M4 (Homo sapiens) (UniProt P08173).
T4 sequence (whole entry): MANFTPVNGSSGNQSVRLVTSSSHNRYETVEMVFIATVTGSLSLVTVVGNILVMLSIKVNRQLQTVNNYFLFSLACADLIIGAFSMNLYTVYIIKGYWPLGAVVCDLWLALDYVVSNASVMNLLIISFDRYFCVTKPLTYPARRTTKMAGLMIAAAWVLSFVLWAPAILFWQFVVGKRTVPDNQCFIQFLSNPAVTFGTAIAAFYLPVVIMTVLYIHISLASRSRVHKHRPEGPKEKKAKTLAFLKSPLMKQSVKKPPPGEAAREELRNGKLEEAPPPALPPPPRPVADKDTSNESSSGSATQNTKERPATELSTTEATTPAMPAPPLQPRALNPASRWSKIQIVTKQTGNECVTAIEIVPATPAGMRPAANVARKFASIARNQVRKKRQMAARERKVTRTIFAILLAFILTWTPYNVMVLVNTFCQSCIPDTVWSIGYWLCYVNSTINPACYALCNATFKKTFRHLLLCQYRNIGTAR
Kind of series: Agonist activity at human muscarinic M4 receptor expressed in CHONFAT cells assessed as increase in acetylcholine-induced calcium mobilization at 10 uM preincubated for 4 mins measured after 1 hr by FLIPR assay. The format is functional, cell-based. In outline: as §2

Sequence of Muscarinic acetylcholine receptor M3 (Homo sapiens) (P20309 whole entry, looked up): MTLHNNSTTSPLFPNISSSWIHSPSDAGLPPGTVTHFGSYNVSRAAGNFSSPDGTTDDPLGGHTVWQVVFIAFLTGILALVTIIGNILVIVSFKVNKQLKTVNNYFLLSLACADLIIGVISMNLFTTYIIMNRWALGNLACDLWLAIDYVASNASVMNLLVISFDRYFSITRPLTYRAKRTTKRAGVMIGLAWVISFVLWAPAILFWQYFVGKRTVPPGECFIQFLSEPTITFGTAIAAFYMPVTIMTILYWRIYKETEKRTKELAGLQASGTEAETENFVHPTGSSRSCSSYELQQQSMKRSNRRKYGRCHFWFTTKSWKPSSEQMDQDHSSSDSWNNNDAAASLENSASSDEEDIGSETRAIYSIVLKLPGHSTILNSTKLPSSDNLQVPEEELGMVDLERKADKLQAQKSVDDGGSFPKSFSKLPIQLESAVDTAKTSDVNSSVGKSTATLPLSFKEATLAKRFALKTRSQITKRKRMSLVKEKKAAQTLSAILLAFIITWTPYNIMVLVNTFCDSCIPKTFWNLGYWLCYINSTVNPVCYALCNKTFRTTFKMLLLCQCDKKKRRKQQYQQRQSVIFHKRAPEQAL

`N#CC1(c2ccccn2)CCN(Cc2cc(C(=O)O)c(=O)n3ccccc23)CC1` [MSD-M1PAM] came in with a clearance in series [1] of 13.5 mL/min/kg. For the same compound, the IP in series [2] came to 69 nM; in [5], 89 nM; in [7] it was 49 nM. Moreover, in series [3], the fraction unbound was 0.318. This compound showed a half-life in series [4] of 4.4 h. This compound also returned a bioavailability in [6] of 68%. Moreover, the outcome in series [8] and in series [10] was inactive. This compound had a Papp at 5 µM in [9] of 18 ×10⁻⁶ cm/s.

What is called half-life is how long it takes for the measured level to halve. The bioavailability is dose-corrected exposure relative to a reference, in per cent. A word on the Papp: it is the rate of passage across a membrane or cell layer, normalised by area and donor concentration.
